This passage reports Tm and folding enthalpy results from the array DNA melting data of Ke et al. (doi:10.1101/2024.01.08.574731).

A short description of series [1]: melting temperature; fluorescence melt of hairpins on a sequencing array, two-state fit, raised by 9.35 °C to match UV melts. Conditions: sodium 0.088 M. An outline of the steps: (§1)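 Folding enthalpy and melting temperature were estimated with bootstrapped two-state fits and combined across four replicates by inverse-variance weighting, with fitted temperatures raised by 9.35 °C to match UV melts. The data were Cy3 fluorescence of library hairpins, with annealed Cy3 and quencher oligos, on a sequenced MiSeq flow cell in 50 mM Na-HEPES pH 8.0, 25 mM NaCl, imaged in 2.5 °C steps up to 60 °C and normalised to pre-quench Cy3 and control constructs.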

Series [2] can be described thus: folding enthalpy; higher = less favourable; fluorescence melt of hairpins on a sequencing array, two-state fit. The conditions noted are these: sodium 0.088 M. An outline of the steps:
as §1

Consider GATCCCGAGTGGGATC ((((((....)))))), for which, in series [1], the Tm amounted to 61.1 °C. Also, the folding enthalpy in series [2] was -33.7 kcal/mol.
Consider CGATCGGAAACGATGTCG ((((((....)))..))), for which the Tm in series [1] came out at 39.5 °C. For the same sequence, the folding enthalpy in series [2] is -13.6 kcal/mol.
With GCGAGGCGAAAGCGCCGC (((..((....))..))), the Tm in series [1] worked out at 63.8 °C. In addition, the folding enthalpy in series [2] is -12.5 kcal/mol.
The corresponding values for GTCAGTCGAAAGACGGAC (((.(((....))).))) are 56.2 °C and -33.3 kcal/mol.
Take GGTTATGCGAAAGCAACC (((..(((....)))))): the Tm in series [1] worked out at 38.3 °C. In series [2], the folding enthalpy is -15.1 kcal/mol.
The corresponding values for CGTACCGGAAACGGACG (((.(((....)))))) are 45.7 °C and -21.2 kcal/mol.
The corresponding values for GCGGAGGGAAACCTCCAC (.(((((....))))).) are 45.7 °C and -15.4 kcal/mol.
Take GATCCACATATGGATC ((((((....)))))): the Tm in series [1] stood at 50.6 °C. The folding enthalpy in series [2] is -41.2 kcal/mol.
On to GAAAAGCGAAAGCTATTC (((.(((....))).))), for which the Tm in series [1] was found to be 36.4 °C. In addition, the folding enthalpy in series [2] was -19.5 kcal/mol.
For GCAGATGGAAACATCCGC ((.((((....)))).)), in series [1], the Tm was determined as 42.5 °C. Besides, the folding enthalpy in series [2] was -23.9 kcal/mol.
The corresponding values for GATCCCGATGGGATC ((((((...)))))) are 61.3 °C and -36.5 kcal/mol.
Turning to TGACGGAAACGTCA (((((....))))), in series [1], the Tm amounted to 52.5 °C. The folding enthalpy in series [2] was -23.7 kcal/mol.
Regarding GCGGAGAACCGC ((((....)))), the Tm in series [1] amounted to 51.1 °C. Besides, the folding enthalpy in series [2] was -22.7 kcal/mol.
The corresponding values for GAACTGCGAAAGCATTTC (((.(((....))).))) are 38.7 °C and -20.1 kcal/mol.
The corresponding values for CGTTCGGAAACGATAACG ((((((....)))..))) are 36.1 °C and -30.6 kcal/mol.
The corresponding values for GCAACGCGAAAGCGACGC ((..(((....)))..)) are 48.5 °C and -15.9 kcal/mol.
GGAACGAAAGTTCC (((((....))))): in series [1], the Tm turned out to be 64.3 °C. For the same sequence, in series [2], the folding enthalpy is -33.3 kcal/mol.
The corresponding values for GATCAGACAACTGATC ((((((....)))))) are 45.9 °C and -32.3 kcal/mol.
GGTTTCGGAAACGGAATC (.((.((....)).)).): the Tm in series [1] came to 33.4 °C. In addition, in series [2], the folding enthalpy was -20.8 kcal/mol.
The corresponding values for GATCAACTGTTTGATC ((((((....)))))) are 43.2 °C and -32.3 kcal/mol.
The corresponding values for GAGAAGGGAAACCTCCTC (((.(((....))).))) are 28.8 °C and -17.7 kcal/mol.
As for CGCCCCGGAAACGGAGCG (((.(((....))).))), in series [1], the Tm stood at 56.5 °C. Moreover, the folding enthalpy in series [2] is -39.3 kcal/mol.
In the case of GTTTACGAAAGTAAAC ((((((....)))))), the Tm in series [1] was determined as 57.3 °C. The folding enthalpy in series [2] was -28.3 kcal/mol.
With GCCAAGCGAAAGCTACGC ((..(((....)))..)), in series [1], the Tm came out at 34.7 °C. Besides, the folding enthalpy in series [2] was -11 kcal/mol.
Turning to GCACGCGGAAACACGTGC (((((.(....).))))), the Tm in series [1] is 57.1 °C. In series [2], the folding enthalpy is -51.2 kcal/mol.
The corresponding values for GAATAACGAAAGTTTTC (((.(((....)))))) are 29.7 °C and -13.7 kcal/mol.
The corresponding values for GGTCGAGGAAACTTGGCC ((.(.((....)).).)) are 42.4 °C and -25.3 kcal/mol.
GCGCCGACGAAAGTCCGC (((..(((....)))))): in series [1], the Tm was determined as 50 °C. Further, the folding enthalpy in series [2] was -19.8 kcal/mol.
Take GTAGTCGCGAAAGCGTAC (((..(((....)))))): the Tm in series [1] was determined as 32.9 °C. For the same sequence, in series [2], the folding enthalpy was -8.28 kcal/mol.
The corresponding values for GATCAGGTGGCTGATC ((((((....)))))) are 50.5 °C and -31.6 kcal/mol.
GGCTACGAAAGTAAGGCC ((((((....)))..))): the Tm in series [1] is 48.2 °C. For the same sequence, in series [2], the folding enthalpy was -23.3 kcal/mol.
The corresponding values for GCGTCCAACGC ((((...)))) are 53.6 °C and -19.9 kcal/mol.
For GGCCGGCGAAAGCCCGCC (((.(((....))).))), the Tm in series [1] is 59.7 °C. For the same sequence, the folding enthalpy in series [2] was -29.9 kcal/mol.
The corresponding values for GATCTTTACTAAGATC ((((((....)))))) are 45 °C and -38 kcal/mol.
In the case of GAACAGCGAAAGCTCTTC (((.(((....))).))), in series [1], the Tm was 34.3 °C. Further, the folding enthalpy in series [2] is -14.5 kcal/mol.
For the sequence GATCTGCAGCCAGATC ((((((....)))))), the Tm in series [1] is 48.9 °C. In addition, the folding enthalpy in series [2] was -32.6 kcal/mol.
For the sequence GGACATCGAAAGATCTCC (((.(((....))).))), the Tm in series [1] was 32.6 °C. The folding enthalpy in series [2] was -21.8 kcal/mol.
